In ChEMBL document CHEMBL5104216, “Fragment-Sized Thiazoles in Fragment-Based Drug Discovery Campaigns: Friend or Foe?” (ACS Med Chem Lett, 2022):

Columns and labels:
[1] = Redox activity of compound assessed as redox index at 100 uM in presence of 1 mM DTT measured by HRP-PR assay; assay type: physicochemical
Summary of the method: (§1)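 H2O2 from redox cycling, with or without DTT, detected with horseradish peroxidase-phenol red (HRP-PR).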

[2] = target: UDP-N-acetylglucosamine 1-carboxyvinyltransferase (Escherichia coli K-12) (UniProt P0A749); assay: Inhibition of recombinant Escherichia coli MurA assessed as residual activity at 500 uM using UDP-N-acetylglucosamine as substrate preincubated for 30 mins followed by substrate addition and measured by malachite green based colorimetric assay relative to control
Chain of UDP-N-acetylglucosamine 1-carboxyvinyltransferase (Escherichia coli K-12) (P0A749 whole entry): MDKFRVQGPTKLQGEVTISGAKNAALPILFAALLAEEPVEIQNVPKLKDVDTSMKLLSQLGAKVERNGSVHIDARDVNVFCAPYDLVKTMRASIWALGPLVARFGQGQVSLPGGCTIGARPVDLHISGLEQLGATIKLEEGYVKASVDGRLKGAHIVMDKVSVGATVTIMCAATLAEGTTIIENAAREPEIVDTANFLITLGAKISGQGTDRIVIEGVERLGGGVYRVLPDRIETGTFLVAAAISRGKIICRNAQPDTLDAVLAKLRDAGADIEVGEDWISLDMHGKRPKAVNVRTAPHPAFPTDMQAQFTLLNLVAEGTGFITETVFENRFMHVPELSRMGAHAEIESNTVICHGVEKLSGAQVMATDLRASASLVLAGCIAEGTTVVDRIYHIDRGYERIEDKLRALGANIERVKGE
Summary of the method: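 E. coli MurA at 500–625 μM with 30 min preincubation before substrate addition. Malachite green colorimetric read-out. Activity threshold was <50% residual activity.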

[3] = Redox activity of compound assessed as redox index at 100 uM measured by H2DCFDA assay; assay type: physicochemical
Summary of the method: (§2)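 Reactive oxygen species, with or without the reducing agent TCEP, detected with the fluorescent probe H2DCFDA. Compound spectral interference (autofluorescence) checked under the assay conditions.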

[4] = target: UDP-N-acetylglucosamine 1-carboxyvinyltransferase (Escherichia coli K-12) (UniProt P0A749); assay: Inhibition of recombinant Escherichia coli MurA assessed as residual activity at 500 uM using UDP-N-acetylglucosamine as substrate and measured by malachite green based colorimetric assay relative to control
Summary of the method: (§3)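 Screened at 500–625 μM with malachite green colorimetric read-out. Activity threshold was <50% residual activity.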

[5] = tested on: Mycobacterium tuberculosis; assay: Inhibition of Mycobacterium tuberculosis MetAP1a assessed as residual activity at 625 uM using L-methionine 7-amido-4-methylcoumarin as fluorogenic substrate and measured by fluorescence based assay
Summary of the method: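 Kinetic fluorescence assay in which the enzyme hydrolyses L-methionine 7-amido-4-methylcoumarin to fluorescent 7-amino-4-methylcoumarin. Compounds were tested at 500–625 μM, and activity was called at <50% residual activity. Spectral interference was checked by measuring absorbance at the excitation and emission wavelengths and compound autofluorescence.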

[6] = target: UDP-N-acetylglucosamine 1-carboxyvinyltransferase (Escherichia coli K-12) (UniProt P0A749); assay: Inhibition of recombinant Escherichia coli MurA assessed as residual activity at 500 uM using UDP-N-acetylglucosamine as substrate preincubated for 30 mins in presence of 1 mM DTT followed by substrate addition and measured by malachite green based colorimetric assay relative to control
[7] = Redox activity of compound assessed as redox index at 1 uM measured by resazurin assay; assay type: physicochemical
Summary of the method: (§4)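 Free radicals formed by redox cycling with DTT detected with resazurin by fluorimetric read-out. Spectral interference checked.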

[8] = target: Replicase polyprotein 1ab (Severe acute respiratory syndrome coronavirus 2) (UniProt P0DTD1); assay: Inhibition of recombinant SARS-CoV-2 3CLpro expressed in Escherichia coli NiCo21(DE3) assessed as residual activity at 500 uM using DABCYL-KTSAVLQSGFRKME-EDANS as substrate preincubated for 30 mins followed by substrate addition and measured by FRET assay relative to control
Summary of the method: (§5)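 Kinetic fluorescence read-out of cleavage of a FRET substrate carrying a DABCYL–EDANS pair. Compounds were tested at 500–625 μM, and <50% residual activity was taken as the activity threshold. To exclude false positives, absorbance at the excitation and emission wavelengths and autofluorescence of the compounds were measured.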

[9] = Redox activity of compound assessed as redox index at 100 uM measured by HRP-PR assay; assay type: physicochemical; summary of the method: as §1
[10] = target: Replicase polyprotein 1ab (Severe acute respiratory syndrome coronavirus 2) (UniProt P0DTD1); assay: Inhibition of recombinant SARS-CoV-2 3CLpro expressed in Escherichia coli NiCo21(DE3) assessed as residual activity at 500 uM using DABCYL-KTSAVLQSGFRKME-EDANS as substrate preincubated for 30 mins in presence of 1mM DTT followed by substrate addition and measured by FRET assay relative to control; summary of the method: as §5
[11] = target: D-alanine--D-alanine ligase B (Escherichia coli K-12) (UniProt P07862); assay: Inhibition of recombinant Escherichia coli DdlB assessed as residual activity at 500 uM using D-alanine as substrate incubated for 20 mins and measured by malachite green based colorimetric assay relative to control; summary of the method: as §3
[12] = Redox activity of compound assessed as redox index at 100 uM in presence of 100 uM TCEP measured by H2DCFDA assay; assay type: physicochemical; summary of the method: as §2
[13] = Redox activity of compound assessed as redox index at 10 uM measured by resazurin assay; assay type: physicochemical; summary of the method: as §4
[14] = Aqueous stability of the compound at pH 7.4 measured after 60 mins by spectrophotometric analysis; assay type: physicochemical; settings: buffer, pH 7.4, 1 h
Summary of the method: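 Followed by spectrophotometry as changes in the compound absorption spectrum over time in 50 mM Tris-HCl pH 7.4, 0.5 mM EDTA, read after 60 min in 96-well microplate format. Compounds with low absorbance were not evaluated.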

SMILES: O=C(O)Cc1csc(Br)n1
- Activity_index [1]: 1
- Activity [2]: 72.1%
- Activity_index [3]: 0.9
- Activity [4]: 105%
- Activity [5]: 86.1%
- Activity [6]: 106%
- Activity_index [7]: 0.9
- Activity [8]: 77.1%
- Activity_index [9]: 1
- Activity [10]: 68.6%
- Activity [11]: 103%
- Activity_index [12]: 1
- Activity_index [13]: 1

SMILES: O=C(O)c1scnc1Br
- Activity_index [1]: 1
- Activity [2]: 83.1%
- Activity_index [3]: 1.1
- Activity [4]: 99.5%
- Activity [5]: 122%
- Activity [6]: 111%
- Activity_index [7]: 0.9
- Stability [14]: Stable
- Activity [8]: 135%
- Activity_index [9]: 1
- Activity [10]: 80.1%
- Activity [11]: 96%
- Activity_index [12]: 1.1
- Activity_index [13]: 0.9

SMILES: Nc1nc(-c2ccncc2)cs1
- Activity_index [1]: 1
- Activity [2]: 56.7%
- Activity_index [3]: 1.1
- Activity [4]: 86.7%
- Activity [5]: 110%
- Activity [6]: 103%
- Activity_index [7]: 1
- Stability [14]: Stable
- Activity [8]: 91.9%
- Activity_index [9]: 0.8
- Activity [10]: 77.8%
- Activity [11]: 96%
- Activity_index [12]: 1.2
- Activity_index [13]: 1

SMILES: Cc1nnc(N)s1
- Activity_index [1]: 1
- Activity [2]: 89.5%
- Activity_index [3]: 1
- Activity [4]: 92.9%
- Activity [5]: 114%
- Activity [6]: 99.4%
- Activity_index [7]: 0.9
- Stability [14]: Stable
- Activity [8]: 121%
- Activity_index [9]: 1
- Activity [10]: 81.9%
- Activity [11]: 98%
- Activity_index [12]: 1
- Activity_index [13]: 0.9

SMILES: Brc1cscn1
- Activity_index [1]: 1
- Activity [2]: 106%
- Activity_index [3]: 0.8
- Activity [4]: 100%
- Activity [5]: 83.5%
- Activity [6]: 102%
- Activity_index [7]: 0.9
- Activity [8]: 91.4%
- Activity_index [9]: 1
- Activity [10]: 80.1%
- Activity [11]: 97%
- Activity_index [12]: 0.8
- Activity_index [13]: 1

SMILES: Nc1nnc(C(F)(F)F)s1
- Activity_index [1]: 1
- Activity [2]: 18%
- Activity_index [3]: 1
- Activity [4]: 56.9%
- Activity [5]: 142%
- Activity [6]: 101%
- Activity_index [7]: 0.9
- Stability [14]: Stable
- Activity [8]: 66.8%
- Activity_index [9]: 1
- Activity [10]: 82.9%
- Activity [11]: 100%
- Activity_index [12]: 0.9
- Activity_index [13]: 1

SMILES: Nc1nnc(C2CC2)s1
- Activity_index [1]: 1.1
- Activity [2]: 2.2%
- Activity_index [3]: 1.2
- Activity [4]: 3.5%
- Activity [5]: 92.5%
- Activity [6]: 99.8%
- Activity_index [7]: 0.9
- Stability [14]: Stable
- Activity [8]: 34.2%
- Activity_index [9]: 1.1
- Activity [10]: 79.3%
- Activity [11]: 96%
- Activity_index [12]: 1.2
- Activity_index [13]: 0.9

SMILES: CCOC(=O)Cc1csc(N)n1
- Activity_index [1]: 1
- Activity [2]: 66.3%
- Activity_index [3]: 1.2
- Activity [4]: 85.5%
- Activity [5]: 132%
- Activity [6]: 88.1%
- Activity_index [7]: 0.9
- Stability [14]: Stable
- Activity [8]: 103%
- Activity_index [9]: 1
- Activity [10]: 82.1%
- Activity [11]: 94%
- Activity_index [12]: 1
- Activity_index [13]: 1

SMILES: O=C(O)c1nc(Br)cs1
- Activity_index [1]: 1
- Activity [2]: 90%
- Activity_index [3]: 1
- Activity [4]: 97.3%
- Activity [5]: 111%
- Activity [6]: 106%
- Activity_index [7]: 0.9
- Activity [8]: 88.3%
- Activity_index [9]: 1
- Activity [10]: 85.1%
- Activity [11]: 84%
- Activity_index [12]: 0.9
- Activity_index [13]: 0.9

SMILES: COC(=O)c1cnc(Br)s1
- Activity_index [1]: 1
- Activity [2]: 93%
- Activity_index [3]: 1
- Activity [4]: 96.6%
- Activity [5]: 99.2%
- Activity [6]: 102%
- Activity_index [7]: 1
- Stability [14]: Stable
- Activity [8]: 100%
- Activity_index [9]: 1
- Activity [10]: 92.9%
- Activity [11]: 96%
- Activity_index [12]: 1.1
- Activity_index [13]: 1.1

SMILES: Clc1nccs1
- Activity_index [1]: 1
- Activity [2]: 0.8%
- Activity_index [3]: 1
- Activity [4]: 18.9%
- Activity [5]: 122%
- Activity [6]: 107%
- Activity_index [7]: 1
- Stability [14]: Stable
- Activity [8]: 23.1%
- Activity_index [9]: 1
- Activity [10]: 73.8%
- Activity [11]: 93%
- Activity_index [12]: 0.9
- Activity_index [13]: 0.9

SMILES: Cc1nc(-c2ccc(C(=O)O)cc2)cs1
- Activity_index [1]: 1
- Activity [2]: 113%
- Activity_index [3]: 0.9
- Activity [4]: 102%
- Activity [5]: 136%
- Activity [6]: 101%
- Activity_index [7]: 0.9
- Stability [14]: Stable
- Activity [8]: 149%
- Activity_index [9]: 1
- Activity [10]: 81.2%
- Activity [11]: 94%
- Activity_index [12]: 0.9
- Activity_index [13]: 1.1

SMILES: Cc1nc(C(=O)O)cs1
- Activity_index [1]: 1
- Activity [2]: 1.6%
- Activity_index [3]: 0.9
- Activity [4]: 7.2%
- Activity [5]: 73.9%
- Activity [6]: 105%
- Activity_index [7]: 0.9
- Stability [14]: Stable
- Activity [8]: 3.4%
- Activity_index [9]: 1
- Activity [10]: 78.7%
- Activity [11]: 92%
- Activity_index [12]: 1.6
- Activity_index [13]: 1

SMILES: COC(=O)CC(=O)Nc1ncc(Br)s1
- Activity_index [1]: 1
- Activity [2]: 60.9%
- Activity_index [3]: 1.2
- Activity [4]: 97.9%
- Activity [5]: 78.2%
- Activity [6]: 107%
- Activity_index [7]: 1
- Stability [14]: Stable
- Activity [8]: 95.3%
- Activity_index [9]: 1
- Activity [10]: 86%
- Activity [11]: 88%
- Activity_index [12]: 1
- Activity_index [13]: 0.9

SMILES: Nc1ccc(S(=O)(=O)Nc2nccs2)cc1 [SULFATHIAZOLE]
- Activity_index [1]: 1
- Activity [2]: 82.3%
- Activity_index [3]: 1.2
- Activity [4]: 96.5%
- Activity [5]: 94%
- Activity [6]: 100%
- Activity_index [7]: 0.9
- Stability [14]: Stable
- Activity [8]: 71.7%
- Activity_index [9]: 1
- Activity [10]: 74.2%
- Activity [11]: 94%
- Activity_index [12]: 1.1
- Activity_index [13]: 1

SMILES: O=C(O)c1csc(-c2ccncc2)n1
- Activity_index [1]: 1
- Activity [2]: 90.4%
- Activity_index [3]: 1
- Activity [4]: 103%
- Activity [5]: 93.4%
- Activity [6]: 106%
- Activity_index [7]: 1
- Stability [14]: Stable
- Activity [8]: 98%
- Activity_index [9]: 1
- Activity [10]: 94.4%
- Activity [11]: 96%
- Activity_index [12]: 1.1
- Activity_index [13]: 1

SMILES: CC(=O)c1nc(C)cs1
- Activity_index [1]: 1
- Activity [2]: 93.9%
- Activity_index [3]: 1
- Activity [4]: 102%
- Activity [5]: 136%
- Activity [6]: 93.5%
- Activity_index [7]: 0.9
- Activity [8]: 106%
- Activity_index [9]: 1
- Activity [10]: 78.4%
- Activity [11]: 92%
- Activity_index [12]: 0.8
- Activity_index [13]: 0.9

SMILES: CCOC(=O)Cc1csc(Br)n1
- Activity_index [1]: 1
- Activity [2]: 66.7%
- Activity_index [3]: 1
- Activity [4]: 86.7%
- Activity [5]: 89.6%
- Activity_index [7]: 0.9
- Activity [8]: 72%
- Activity_index [9]: 1
- Activity [10]: 70.8%
- Activity [11]: 95%
- Activity_index [12]: 0.9
- Activity_index [13]: 0.9
